Measured values reported in ChEMBL document CHEMBL1130239, “Synthesis and evaluation of (S)-4-(3-(2'-[11C]isopropylamino)-2-hydroxypropoxy) -2H-benzimidazol -2-one ((S)-[11C]CGP 12388) and (S)-4-(3-((1'-[18F]-fluoroisopropyl)amino)-2-hydroxypropoxy) -2H- benzimidazol-2-one ((S)-[18F]fluoro-CGP 12388) for visualization of beta-adrenoceptors with positron …” (J Med Chem, 1997).
Blank lines part the entries; values can stand above or below the compound they belong to.

Assays:
[1] = organism: Rattus norvegicus; experiment: Biodistribution of [18]Fluoro-CGP 12388 (60 minutes post injection) in heart of male wistar rats; type: ADME, organism-based; details: in vivo, 1 h
In short: (§1)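 Pentobarbital-anesthetized (60 mg/kg ip) male Wistar rats (200 ± 20 g) received iv saline (n = 4) or 500 μg (±)-propranolol (n = 4) <1 min before 2 MBq (30 pmol) tracer in 0.3 mL. They were killed by heart extirpation at 10 or 60 min. Plasma came from blood centrifuged 3 min at 1000g. Tissue counts are expressed as DAR, mean ± SD.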

[2] = organism: Rattus norvegicus; experiment: Biodistribution of [18]Fluoro-CGP 12388 (60 minutes post injection) in intestine of male wistar rats; type: ADME, organism-based; details: in vivo, 1 h; in short: as §1
[3] = organism: Rattus norvegicus; experiment: Biodistribution of [18]Fluoro-CGP 12388 (60 minutes post injection) in kidney of male wistar rats; type: ADME, organism-based; details: in vivo, 1 h; in short: as §1
[4] = organism: Rattus norvegicus; experiment: Biodistribution of [18]Fluoro-CGP 12388 (60 minutes post injection) in lung of male wistar rats; type: ADME, organism-based; details: in vivo, 1 h; in short: as §1
[5] = organism: Rattus norvegicus; experiment: Biodistribution of [18]Fluoro-CGP 12388 (60 minutes post injection) in muscle of male wistar rats; type: ADME, organism-based, Muscle tissue; details: in vivo, 1 h
In short: (§2)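 Male Wistar rats (200 ± 20 g) under ip pentobarbital (60 mg/kg). Saline given iv <1 min before tracer (controls, n = 4). Tracer (2 MBq, 30 pmol) injected iv in 0.3 mL. Rats killed by heart extirpation at 60 min and tissues dissected; plasma taken by centrifugation (3 min, 1000g). Uptake given as DAR, (cpm/g tissue)/(injected cpm/body weight g), mean ± SD.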

[6] = organism: Rattus norvegicus; experiment: Biodistribution of [18]Fluoro-CGP 12388 (60 minutes post injection) in plasma of male wistar rats; type: ADME, organism-based; details: in vivo, 1 h; in short: as §2
[7] = organism: Rattus norvegicus; experiment: Biodistribution of [18]Fluoro-CGP 12388 (60 minutes post injection) in red blood cells of male wistar rats; type: ADME, organism-based; details: in vivo, 1 h; in short: as §2
[8] = organism: Rattus norvegicus; experiment: Biodistribution of [18]Fluoro-CGP 12388 (60 minutes post injection) in spleen of male wistar rats; type: ADME, organism-based; details: in vivo, 1 h; in short: as §2
[9] = organism: Rattus norvegicus; experiment: Biodistribution of [18]Fluoro-CGP 12388 (60 minutes post injection) in trachea of male wistar rats; type: ADME, organism-based; details: in vivo, 1 h; in short: as §2
[10] = organism: Rattus norvegicus; experiment: Biodistribution of {18]Fluoro-CGP 12388 (60 minutes post injection) in liver of male wistar rats; type: ADME, organism-based; details: in vivo, 1 h; in short: as §2
[11] = organism: Rattus norvegicus; experiment: Biodistribution of [18]Fluoro-CGP 12388 (10 minutes post injection) in bone of male wistar rats; type: ADME, organism-based, Bone element; details: in vivo; in short: as §1
[12] = organism: Rattus norvegicus; experiment: Biodistribution of [18]Fluoro-CGP 12388 (10 minutes post injection) in cerebellum of male wistar rats; type: ADME, organism-based; details: in vivo; in short: as §1
[13] = organism: Rattus norvegicus; experiment: Biodistribution of [18]Fluoro-CGP 12388 (10 minutes post injection) in cortex of male wistar rats; type: ADME, organism-based; details: in vivo; in short: as §1
[14] = organism: Rattus norvegicus; experiment: Biodistribution of [18]Fluoro-CGP 12388 (10 minutes post injection) in fat of male wistar rats; type: ADME, organism-based, Adipose tissue; details: in vivo; in short: as §1
[15] = organism: Rattus norvegicus; experiment: Biodistribution of [18]Fluoro-CGP 12388 (10 minutes post injection) in heart of male wistar rats; type: ADME, organism-based; details: in vivo; in short: as §1
[16] = organism: Rattus norvegicus; experiment: Biodistribution of [18]Fluoro-CGP 12388 (10 minutes post injection) in intestine of male wistar rats; type: ADME, organism-based; details: in vivo; in short: as §1
[17] = organism: Rattus norvegicus; experiment: Biodistribution of [18]Fluoro-CGP 12388 (10 minutes post injection) in kidney of male wistar rats; type: ADME, organism-based; details: in vivo; in short: as §1
[18] = organism: Rattus norvegicus; experiment: Biodistribution of [18]Fluoro-CGP 12388 (10 minutes post injection) in liver of male wistar rats; type: ADME, organism-based; details: in vivo; in short: as §1
[19] = organism: Rattus norvegicus; experiment: Biodistribution of [18]Fluoro-CGP 12388 (10 minutes post injection) in lung of male wistar rats; type: ADME, organism-based; details: in vivo; in short: as §1
[20] = organism: Rattus norvegicus; experiment: Biodistribution of [18]Fluoro-CGP 12388 (10 minutes post injection) in muscle of male wistar rats; type: ADME, organism-based, Muscle tissue; details: in vivo; in short: as §1
[21] = organism: Rattus norvegicus; experiment: Biodistribution of [18]Fluoro-CGP 12388 (10 minutes post injection) in plasma of male wistar rats; type: ADME, organism-based; details: in vivo; in short: as §1
[22] = organism: Rattus norvegicus; experiment: Biodistribution of [18]Fluoro-CGP 12388 (10 minutes post injection) in red blood cells of male wistar rats; type: ADME, organism-based; details: in vivo; in short: as §1
[23] = organism: Rattus norvegicus; experiment: Biodistribution of [18]Fluoro-CGP 12388 (10 minutes post injection) in spleen of male wistar rats; type: ADME, organism-based; details: in vivo; in short: as §1
[24] = organism: Rattus norvegicus; experiment: Biodistribution of [18]Fluoro-CGP 12388 (10 minutes post injection) in trachea of male wistar rats; type: ADME, organism-based; details: in vivo; in short: as §1
[25] = organism: Rattus norvegicus; experiment: Biodistribution of [18]Fluoro-CGP 12388 (60 minutes post injection) in bone of male wistar rats; type: ADME, organism-based, Bone element; details: in vivo, 1 h; in short: as §1
[26] = organism: Rattus norvegicus; experiment: Biodistribution of [18]Fluoro-CGP 12388 (60 minutes post injection) in cerebellum of male wistar rats; type: ADME, organism-based; details: in vivo, 1 h; in short: as §1
[27] = organism: Rattus norvegicus; experiment: Biodistribution of [18]Fluoro-CGP 12388 (60 minutes post injection) in cortex of male wistar rats; type: ADME, organism-based; details: in vivo, 1 h; in short: as §1
[28] = organism: Rattus norvegicus; experiment: Biodistribution of [18]Fluoro-CGP 12388 (60 minutes post injection) in fat of male wistar rats; type: ADME, organism-based, Adipose tissue; details: in vivo, 1 h; in short: as §1
[29] = Partition coefficient (logP); type: physicochemical; details: octanol/water
In short: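 50-100 μCi of tracer in 0.1 M phosphate buffer pH 7.4 (5 mL) plus n-octanol (5 mL). Shaken vigorously for 30 min at 37 °C, five mixtures. 100 μL of each layer gamma-counted. log P from the octanol/water count ratio, n = 5. A calculated value was also obtained with Pallas 1.2.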

[30] = organism: Rattus norvegicus; experiment: Biodistribution of [11C]-CGP- 12388 (10 minutes post injection) in heart of male wistar rats; type: ADME, organism-based; details: in vivo
In short: (§3)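 Male Wistar rats (200 ± 20 g) under pentobarbital anesthesia (60 mg/kg ip) got iv saline (controls, n = 4) or 500 μg (±)-propranolol (blocking, n = 4) <1 min before the tracer. Tracer dose was 1 MBq (30 pmol) in 0.3 mL. Rats were killed by heart extirpation at 10 min and tissues counted. Plasma was spun 3 min at 1000g. Uptake is given as DAR, mean ± SD.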

[31] = organism: Rattus norvegicus; experiment: Biodistribution of [11C]-CGP- 12388 (10 minutes post injection) in lung of male wistar rats; type: ADME, organism-based; details: in vivo; in short: as §3

DAR [1]: 0.46 | DAR [2]: 0.87 | DAR [3]: 0.91 | DAR [4]: 0.59 | DAR [5]: 0.3 | DAR [6]: 0.35 | DAR [7]: 0.39 | DAR [8]: 0.41 | DAR [9]: 0.37 | DAR [10]: 0.64 | DAR [11]: 0.39 | DAR [12]: 0.17 | DAR [13]: 0.13 | DAR [14]: 0.53 | DAR [15]: 1.09 | DAR [16]: 1.52 | DAR [17]: 7.93 | DAR [18]: 1.62 | DAR [19]: 1.37 | DAR [20]: 0.42 | DAR [21]: 0.51 | DAR [22]: 0.57 | DAR [23]: 1.17 | DAR [24]: 0.7 | DAR [25]: 0.41 | DAR [26]: 0.12 | DAR [27]: 0.12 | DAR [28]: 0.07 | logP [29]: 0.44
SMILES: CC(C[18F])NC[C@H](O)COc1cccc2[nH]c(O)nc12 (some centres not stated)

DAR [30]: 0.94 | DAR [31]: 2.3 | logP [29]: -0.5
SMILES: [3H]c1cc([3H])c2c(c1OCC(O)CNC(C)(C)C)=NC(=O)N=2 (configuration not stated)
